For assay [1], the species on record is Homo sapiens. The assay can be described thus: Inhibitory activity against human monocyte at the concentration of 10 uM. Type of assay: functional. The method, boiled down: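 Human monocyte caspase-1-dependent cellular assay. Compound tested at a single 10 µM concentration. Read-out is percent inhibition.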
A further assay has as its target T1, Caspase-9 (Homo sapiens, UniProt P55211).
T1 sequence (P55211 whole entry): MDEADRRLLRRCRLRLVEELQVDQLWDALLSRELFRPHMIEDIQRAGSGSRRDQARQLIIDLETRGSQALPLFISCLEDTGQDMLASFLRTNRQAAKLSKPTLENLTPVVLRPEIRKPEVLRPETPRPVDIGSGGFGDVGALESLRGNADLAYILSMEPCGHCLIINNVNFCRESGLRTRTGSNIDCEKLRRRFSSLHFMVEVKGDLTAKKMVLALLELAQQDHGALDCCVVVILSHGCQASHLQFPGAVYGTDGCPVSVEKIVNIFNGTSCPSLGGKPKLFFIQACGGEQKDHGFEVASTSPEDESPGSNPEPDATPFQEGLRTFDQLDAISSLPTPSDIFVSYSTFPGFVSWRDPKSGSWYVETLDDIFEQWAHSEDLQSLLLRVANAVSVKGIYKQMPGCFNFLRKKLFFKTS
The assay can be described thus: Binding affinity towards human Caspase-9.

The species entered for assay [2] is Homo sapiens. The assay can be described thus: Inhibitory activity against human monocyte. It counts as functional. The method, boiled down:
(§1)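 Human cells (monocytes; THP-1 line) in a caspase-1-dependent cellular assay run for 24 h at 37 °C. Read-out is IC50 (µM).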

A further assay has as its system SKW 6.4. The assay can be described thus: Inhibitory activity was evaluated against human SKW 6.4 cell line in cellular assay. Type of assay: functional, cell-based. Put shortly: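 Cellular assay (Con A; SKW 6.4 cells) run for 24 h at 37 °C. Read-out is IC50 (µM).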
In a further assay the test system is Jurkat. The assay can be described thus: Inhibitory activity evaluated against human jurkat cell line in cellular assay. Type of assay: functional, cell-based. Put shortly: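 Human Jurkat cells, in an assay where caspase-8 is relevant but other caspases also contribute. Run for 24 h at 37 °C. Read-out is IC50 (µM).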
In the next assay the test system is THP-1. The assay can be described thus: Inhibitory activity evaluated against human THP-1 cell line in cellular assay. It counts as functional, cell-based. The method, boiled down:
as §1

For a further assay, the species on record is Rattus norvegicus. The assay can be described thus: Inhibitory activity evaluated against rat Con A embryonic cortical neurons in cellular assay. Type of assay: functional.

Molecules are shown by their SMILES. Some results are limits rather than exact numbers.

For orientation: inhibition means how much of the control response was suppressed. A high value points to a response far below the control. By IC50 is commonly meant the point on the concentration scale where inhibition reaches its midpoint. High values mean weaker potency, low ones greater potency. Compound `CC(C)C[C@H](NC(=O)C(=O)Nc1cccc2ccccc12)C(=O)N[C@H](C=O)CC(=O)O` displayed an inhibition at 10 µM in the assay filed under Homo sapiens [1] of 79%. For the same compound, the values for the IC50 on Caspase-9 and in the assay filed under Homo sapiens [2] were 230 nM and 3.08 µM, respectively.
`CC(C)[C@H](NC(=O)C(=O)NCCc1ccccc1)C(=O)N[C@@H](CC(=O)O)C(=O)COc1c(F)c(F)cc(F)c1F`: the IC50 with SKW 6.4 stood at 610 nM; in the assay with Jurkat, 4700 nM; in the assay on THP-1, 80 nM; in the assay filed under Rattus norvegicus, 3500 nM.
In the case of `CC(C)[C@H](NC(=O)C(=O)Nc1ccc(F)cc1)C(=O)N[C@@H](CC(=O)O)C(=O)COc1c(F)c(F)cc(F)c1F`, the IC50 in the assay on SKW 6.4 is 920 nM; in the assay with Jurkat, 19 nM; in the assay with THP-1 it was 1210 nM; in the assay filed under Rattus norvegicus, 2000 nM.
Take `CC(C)[C@H](NC(=O)C(=O)NC12CC3CC(CC(C3)C1)C2)C(=O)N[C@@H](CC(=O)O)C(=O)COc1c(F)c(F)cc(F)c1F`: the IC50 in the assay with SKW 6.4 worked out at 720 nM; in the assay on Jurkat, 1760 nM; with THP-1, 1790 nM; in the assay listed under Rattus norvegicus, 3500 nM.
As for `CCCCCCCc1ccc(NC(=O)C(=O)N[C@H](C(=O)N[C@@H](CC(=O)O)C(=O)COc2c(F)c(F)cc(F)c2F)C(C)C)cc1`, the IC50 was 13000 nM in the assay with SKW 6.4, 270 nM in the assay on Jurkat, 6600 nM in the assay on THP-1 and over 50000 nM in the assay listed under Rattus norvegicus.
Turning to `CC(C)[C@H](NC(=O)C(=O)NC1CCCCC1)C(=O)N[C@@H](CC(=O)O)C(=O)COc1c(F)c(F)cc(F)c1F`, the IC50 in the assay on SKW 6.4 was 1780 nM; with Jurkat, 60 nM; in the assay on THP-1, 720 nM; in the assay listed under Rattus norvegicus, 6120 nM.
Consider `CC(C)[C@H](NC(=O)C(=O)Nc1ccccc1F)C(=O)N[C@@H](CC(=O)O)C(=O)COc1c(F)c(F)cc(F)c1F`, for which the IC50 in the assay with SKW 6.4 was found to be 500 nM; in the assay on Jurkat, 97 nM; in the assay on THP-1, 680 nM; in the assay listed under Rattus norvegicus it was 970 nM.
For `CC(C)[C@H](NC(=O)C(=O)Nc1ccccc1Oc1ccccc1)C(=O)N[C@@H](CC(=O)O)C(=O)COc1c(F)c(F)cc(F)c1F`, the IC50 in the assay on SKW 6.4 worked out at 1780 nM; in the assay with Jurkat it was 660 nM; in the assay on THP-1, 1770 nM; in the assay filed under Rattus norvegicus it was 2500 nM.
On to `CC(C)[C@H](NC(=O)C(=O)Nc1ccc2c(c1)CCC2)C(=O)N[C@@H](CC(=O)O)C(=O)COc1c(F)c(F)cc(F)c1F`, for which the IC50 in the assay on SKW 6.4 worked out at 270 nM; in the assay with Jurkat, 41 nM; with THP-1 it was 1280 nM; in the assay listed under Rattus norvegicus, 1000 nM.
The matching figures for `CC(C)[C@H](NC(=O)C(=O)Nc1ccccc1)C(=O)N[C@@H](CC(=O)O)C(=O)COc1c(F)c(F)cc(F)c1F`: 940 nM, 430 nM, 70 nM and 1500 nM.
On the same counts, the results for `CC(C)[C@H](NC(=O)C(=O)Nc1cnccn1)C(=O)N[C@@H](CC(=O)O)C(=O)COc1c(F)c(F)cc(F)c1F` are 19100 nM, 170 nM, 1440 nM and 5900 nM.
With `CC(C)[C@H](NC(=O)C(=O)Nc1ccc(I)cc1F)C(=O)N[C@@H](CC(=O)O)C(=O)COc1c(F)c(F)cc(F)c1F`, the IC50 in the assay on SKW 6.4 was 150 nM; with Jurkat it was 10 nM; in the assay on THP-1, 410 nM; in the assay listed under Rattus norvegicus, 700 nM.
Turning to `CC(C)[C@H](NC(=O)C(=O)NCc1ccccc1)C(=O)N[C@@H](CC(=O)O)C(=O)COc1c(F)c(F)cc(F)c1F`, the IC50 in the assay on SKW 6.4 stood at 910 nM; in the assay with Jurkat, 77.1 nM; with THP-1 it was 570 nM; in the assay listed under Rattus norvegicus, 1500 nM.
The matching figures for `CC(C)[C@H](NC(=O)C(=O)Nc1ccc2ccccc2c1)C(=O)N[C@@H](CC(=O)O)C(=O)COc1c(F)c(F)cc(F)c1F`: 380 nM, 0.7 nM, 700 nM and 3280 nM.
With `CC(C)[C@H](NC(=O)C(=O)Nc1c(Cl)c(Cl)cc(Cl)c1Cl)C(=O)N[C@@H](CC(=O)O)C(=O)COc1c(F)c(F)cc(F)c1F`, the IC50 is 410 nM in the assay on SKW 6.4, 220 nM with Jurkat, 1050 nM in the assay with THP-1 and 660 nM in the assay listed under Rattus norvegicus.
`CC(C)[C@H](NC(=O)C(=O)Nc1cc(F)c(F)c(F)c1F)C(=O)N[C@@H](CC(=O)O)C(=O)COc1c(F)c(F)cc(F)c1F`: the IC50 was 1190 nM in the assay with SKW 6.4, 40 nM in the assay with Jurkat, 570 nM in the assay on THP-1 and 3500 nM in the assay listed under Rattus norvegicus.
In the case of `CC(C)[C@H](NC(=O)C(=O)Nc1ccccc1C(F)(F)F)C(=O)N[C@@H](CC(=O)O)C(=O)COc1c(F)c(F)cc(F)c1F`, the IC50 in the assay on SKW 6.4 worked out at 230 nM; in the assay with Jurkat, 1.7 nM; in the assay on THP-1, 820 nM; in the assay filed under Rattus norvegicus it was 650 nM.
`CC(C)C[C@H](NC(=O)COc1cccc2ccccc12)C(=O)N[C@H](C=O)CC(=O)O`: the inhibition at 10 µM in the assay filed under Homo sapiens [1] was determined as 17%. For the same compound, the IC50 on Caspase-9 amounted to 2720 nM.
`CC(C)[C@H](NC(=O)C(=O)Nc1ccccc1Cl)C(=O)N[C@@H](CC(=O)O)C(=O)COc1c(F)c(F)cc(F)c1F`: the IC50 came out at 110 nM in the assay with SKW 6.4, 16 nM in the assay on Jurkat, 160 nM in the assay with THP-1 and 300 nM in the assay listed under Rattus norvegicus.
As to `CC(C)[C@H](NC(=O)C(=O)Nc1c(F)cc(F)c(F)c1F)C(=O)N[C@@H](CC(=O)O)C(=O)COc1c(F)c(F)cc(F)c1F`, the concentration for half-maximal inhibition (IC50) with SKW 6.4 was 580 nM; in the assay with Jurkat, 110 nM; in the assay with THP-1 it was 270 nM; in the assay filed under Rattus norvegicus, 2100 nM.
Turning to `CC(C)[C@H](NC(=O)C(=O)Nc1ccccc1C(C)(C)C)C(=O)N[C@@H](CC(=O)O)C(=O)COc1c(F)c(F)cc(F)c1F`, the IC50 worked out at 340 nM with SKW 6.4, 2.2 nM with Jurkat, 1850 nM in the assay with THP-1 and 5680 nM in the assay filed under Rattus norvegicus.
As for `CC(C)C[C@H](NC(=O)CNc1cccc2ccccc12)C(=O)N[C@H](C=O)CC(=O)O`, the inhibition at 10 µM in the assay filed under Homo sapiens [1] worked out at 18%. This compound came in with an IC50 on Caspase-9 of 160 nM.
With `CNC(=O)C(=O)N[C@H](C(=O)N[C@@H](CC(=O)O)C(=O)COc1c(F)c(F)cc(F)c1F)C(C)C`, the IC50 worked out at 1040 nM in the assay with SKW 6.4, 110 nM with Jurkat, 1230 nM in the assay on THP-1 and 7000 nM in the assay filed under Rattus norvegicus.
With `CC(C)[C@H](NC(=O)C(=O)Nc1ccccc1I)C(=O)N[C@@H](CC(=O)O)C(=O)COc1c(F)c(F)cc(F)c1F`, the IC50 was 1540 nM in the assay on SKW 6.4, 81 nM in the assay on Jurkat, 1500 nM in the assay with THP-1 and 1000 nM in the assay listed under Rattus norvegicus.
As to `CC(C)[C@H](NC(=O)C(=O)Nc1ccc(Cl)c2ccccc12)C(=O)N[C@@H](CC(=O)O)C(=O)COc1c(F)c(F)cc(F)c1F`, the IC50 with SKW 6.4 came to 2450 nM; with Jurkat it was 30 nM; with THP-1 it was 610 nM; in the assay listed under Rattus norvegicus, 750 nM.
The matching figures for `CC(C)[C@H](NC(=O)C(=O)Nc1ccc2cc3ccccc3cc2c1)C(=O)N[C@@H](CC(=O)O)C(=O)COc1c(F)c(F)cc(F)c1F`: 750 nM, 150 nM, 660 nM and 550 nM.
Turning to `CC(C)[C@H](NC(=O)C(=O)Nc1cccc2c1CCCC2)C(=O)N[C@@H](CC(=O)O)C(=O)COc1c(F)c(F)cc(F)c1F`, the IC50 is 1070 nM in the assay with SKW 6.4, 175 nM in the assay on Jurkat, 1100 nM in the assay on THP-1 and 2000 nM in the assay listed under Rattus norvegicus.
`CC(C)[C@H](NC(=O)C(=O)Nc1c(F)cccc1F)C(=O)N[C@@H](CC(=O)O)C(=O)COc1c(F)c(F)cc(F)c1F`: the IC50 in the assay with SKW 6.4 came to 1630 nM; in the assay with Jurkat it was 136 nM; in the assay on THP-1, 380 nM; in the assay filed under Rattus norvegicus, 1000 nM.

For the origin of these results see ChEMBL document CHEMBL1146752, “Oxamyl dipeptide caspase inhibitors developed for the treatment of stroke” (Bioorg Med Chem Lett, 2004).
